Sampled rows, rich in hits. Any-hit rate of the full collection: about 4.5%.
MrgX1 antag – antagonists of human MrgX1 receptor, primary screen, HEK293 cells, Fluo-4 calcium flux. Mas-related G-protein coupled receptor member X1 (Homo sapiens), Q96LB2. BAM8-22 antagonism; active compounds read low. B-score at 10 µM. hit rate 1.3% among 310,000;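 active = calcium-response B-score plate-corrected more than 3 library SD below zero, starting fluorescence within 5 deviations, no agonist response on first addition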;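 also: peak minus trough fluorescence over baseline after final BAM8-22 challenge near maximal dose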
Target sequence (Q96LB2 whole entry, looked up): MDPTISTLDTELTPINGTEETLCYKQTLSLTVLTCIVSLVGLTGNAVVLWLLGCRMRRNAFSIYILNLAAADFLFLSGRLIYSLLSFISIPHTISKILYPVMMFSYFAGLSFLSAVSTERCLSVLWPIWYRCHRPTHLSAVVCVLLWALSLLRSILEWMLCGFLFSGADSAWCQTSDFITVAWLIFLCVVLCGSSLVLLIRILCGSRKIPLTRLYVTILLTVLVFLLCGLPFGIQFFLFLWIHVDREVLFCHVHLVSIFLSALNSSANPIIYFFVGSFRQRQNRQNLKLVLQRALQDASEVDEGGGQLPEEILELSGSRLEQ
PHOSPHO1 inh – PubChem AID 1565 | recombinant PHOSPHO1, absorbance phosphatase assay | inhibition, % at 13.3 µM | hit rate 1.1% among 290,000; in the data active = inhibition above about 60%
Target sequence (Q8TCT1 whole entry, looked up): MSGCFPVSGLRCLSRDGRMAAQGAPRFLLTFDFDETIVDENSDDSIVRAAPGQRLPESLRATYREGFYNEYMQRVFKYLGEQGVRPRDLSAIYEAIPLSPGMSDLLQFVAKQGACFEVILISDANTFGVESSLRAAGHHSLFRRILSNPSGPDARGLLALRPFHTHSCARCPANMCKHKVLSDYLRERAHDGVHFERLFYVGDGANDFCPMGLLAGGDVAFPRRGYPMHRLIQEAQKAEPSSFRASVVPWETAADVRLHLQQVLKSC
MrgX1 agonist – agonists of human MrgX1 receptor, primary screen, HEK293 cells, Fluo-4 calcium flux; Mas-related G-protein coupled receptor member X1 (Homo sapiens), Q96LB2; B-score at 10 µM; hit rate 0.44% among 310,000; Fluo-4 calcium fluorescence, agonist mode; active compounds read high;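 active = calcium response B-score plate-corrected fluorescence ratio at least 3 library SD, with starting fluorescence B-score inside 5 SD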
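Assay system: MrgX1-expressing HEK293 cells / Amount: fifteen thousand cells per well / Doses: test compound in the initial addition of three / Timing: cells plated overnight, dye loaded 0.5 h 37 °C, 0.5 h room temperature / Technique: kinetic calcium dye fluorescence, Fluo-4 NW / Control set: positive and negative controls per plate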
MrgX1 PAM – positive allosteric modulators of MrgX1, primary screen, HEK293 cells, Fluo-4 calcium flux. Mas-related G-protein coupled receptor member X1 (Homo sapiens), Q96LB2. FDSS; active compounds read high. B-score at 10 µM. hit rate 0.63% among 310,000;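 active = plate-corrected calcium response at least 3 library SD above typical, normal starting fluorescence, not activating the receptor alone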;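 also: compound read alongside a low EC10 to EC30 dose of BAM8-22 agonist; peak minus trough fluorescence over baseline measured at the second addition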
RGS4 block – RGS4 inhibitors, primary screen, cell-based, HEK293 M3R inducible RGS4, calcium flux | Regulator of G-protein signaling 4 (Homo sapiens), P49798 | Fluo-4 calcium flux; active compounds read high; triggered by carbachol at its EC20 | B-score at 10 µM | hit rate 0.45% among 310,000;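 active = B-score, a plate-corrected calcium signal, over three deviations above library mean, with baseline fluorescence within five deviations of library mean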;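 also: RGS4 expression induced by doxycycline in cells with stable M3 receptor; B-score is computed from the integrated fluorescence ratio over baseline after carbachol; higher B-score means a larger calcium signal and so more RGS4 inhibition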
Target sequence (P49798 whole entry, looked up): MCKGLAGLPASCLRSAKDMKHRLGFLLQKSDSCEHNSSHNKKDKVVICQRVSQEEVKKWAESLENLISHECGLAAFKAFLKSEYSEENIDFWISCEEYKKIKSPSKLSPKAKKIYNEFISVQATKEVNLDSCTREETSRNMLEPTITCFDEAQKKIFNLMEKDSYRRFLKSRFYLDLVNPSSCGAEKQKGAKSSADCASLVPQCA
RGS4 pot – RGS4 potentiators or activators, primary screen, cell-based, HEK293 M3R inducible RGS4, calcium flux. B-score at 10 µM. hit rate 0.92% among 310,000. carbachol calcium flux Fluo4; active compounds read low;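 active = B-score of the integrated calcium signal more than 4 SD below the library mean, with starting fluorescence not abnormally high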;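 also: negative B-score means reduced calcium response which marks RGS4 activation or potentiation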
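Test system: HEK293 cells with stable M3R and inducible RGS4; also added: carbachol at ECmax as muscarinic agonist stimulus; schedule: dye loading 30 min 37 °C, buffer rest 30 min RT; technique: kinetic calcium fluorescence imaging with Fluo4-AM dye, 2 µM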
MrgX1 allo conf – MrgX1 positive allosteric modulators, duplicate retest, confirmation, HEK293 cells, Fluo-4 calcium flux; shares compounds with MrgX1 PAM; activation (ratio percentage), % at 10 µM; Fluo-4 calcium fluorescence, FDSS; hit rate 13% among 1,200;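 active = ratio at least 3 SD above the weak peptide control, stable starting fluorescence, no direct agonism earlier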;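 also: compound followed by low BAM8-22 agonist challenge near EC20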
MrgX1 ant reconf – MrgX1 receptor antagonists, duplicate retest, confirmation, HEK293 cells, Fluo-4 calcium flux; remaining BAM8-22 calcium response % of control (active compounds read low), % at 10 µM; hit rate 19% among 2,300; BAM8-22 calcium flux; active compounds read low; shares compounds with MrgX1 antag; AID 602420, 2012;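 active = remaining agonist calcium response no higher than 100% minus 3 SD of agonist-only control wells, with starting fluorescence near control levels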;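 also: agonist BAM8-22 given at a near maximal EC90 to ECmax level; peak minus minimum fluorescence divided by baseline after agonist addition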
HEK293 Ca flux – nonspecific calcium signal in parental HEK293, confirmation, counter-screen for MrgX1 antagonist project, parental HEK293 cells, Fluo-4 calcium flux; Fluo-4 calcium fluorescence, FDSS; fluorescence ratio F(max-min)/F0 at 10 µM; hit rate 2% among 4,000; shares compounds with MrgX1 antag; AID 624111, 2012;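 active = duplicate-averaged calcium fluorescence ratio at least three times the standard deviation of buffer wells, a nonspecific response in parental cells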
HEK293 Ca counter – calcium response in parental HEK293 cells, primary screen, counter-screen for MrgX1 allosteric activator project, cell-based, Fluo-4 calcium flux, duplicate | shares compounds with MrgX1 antag | fluorescence ratio F(max-min)/F0 at 10 µM | hit rate 0.4% among 4,000 | Fluo-4 fluorescence ratio; active compounds read high;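 active = calcium fluorescence ratio, averaged over duplicates, at least 3 SD of the buffer-well ratio, meaning a nonspecific response in receptor-free cells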;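 also: untransfected parental HEK293 lacking MrgX1 used as counterscreen for MrgX1 allosteric activators; fluorescence change taken during the second addition on a kinetic imager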
HEK293 Ca cntr2 – calcium response in parental HEK293 cells, primary screen, counter-screen for MrgX1 agonist project, cell-based, Fluo-4 calcium flux, duplicate, agonist mode. Fluo-4 calcium fluorescence (FDSS); active compounds read high. hit rate 8.7% among 4,000. fluorescence ratio F(max-min)/F0 at 10 µM. shares compounds with MrgX1 antag. AID 624115, 2012;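 active = calcium fluorescence ratio at least three times the spread of buffer wells, meaning a non-specific response in parental cells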
Each line names hits and unclear results; the compound was inactive in the other large screens (follow-up assays come after a bar, where shown).

Cc1c(C(=O)OCC(=O)Nc2ccc(C(N)=O)cc2)cccc1[N+](=O)[O-]	none
Nc1c(C(=O)N2CCCCCC2)oc2ccccc12	MrgX1 PAM 10 | MrgX1 allo conf inactive | HEK293 Ca flux inactive | HEK293 Ca counter inactive | HEK293 Ca cntr2 inactive
C=C(C)CNC(=S)Nc1cccc(S(=O)(=O)NC2=NCCC2)c1	MrgX1 PAM 11 | MrgX1 allo conf inactive | HEK293 Ca flux inactive | HEK293 Ca counter inactive | HEK293 Ca cntr2 inactive
O=C(c1ccccc1)c1nc[nH]c1C(=O)Nc1ccccc1	MrgX1 PAM 9.9 | MrgX1 allo conf inactive | HEK293 Ca flux inactive | HEK293 Ca counter inactive | HEK293 Ca cntr2 inactive
O=C(CCc1nnc(Cc2c[nH]c3ccccc23)o1)NC1CCCC1	MrgX1 PAM 16 | MrgX1 allo conf inactive | HEK293 Ca flux inactive | HEK293 Ca counter inactive | HEK293 Ca cntr2 inactive
COCCNC(=O)CN(C(=O)CCC(=O)Nc1nccs1)c1ccc2c(c1)OCO2	MrgX1 PAM 33 | MrgX1 allo conf inactive | HEK293 Ca flux inactive | HEK293 Ca counter inactive | HEK293 Ca cntr2 inactive
COc1ccc(NC(=O)c2cc(S(=O)(=O)N3CCCCC3)c[nH]2)cc1Cl	none
COc1ccc(CCNC(=O)C2Cc3ccccc3C(=O)O2)cc1 (stereo not drawn)	MrgX1 PAM 14 | MrgX1 allo conf inactive | HEK293 Ca flux inactive | HEK293 Ca counter inactive | HEK293 Ca cntr2 inactive
CCCCOC(=O)C(NC(=O)c1ccccc1)=C(C)C	none
O=C(N/N=C/c1ccccn1)c1cccc(NC(=O)c2ccccc2Cl)c1	none
COc1ccccc1NC(=O)N1c2ccc(F)cc2CCC1C (stereo not drawn)	MrgX1 PAM 10 | MrgX1 allo conf inactive | HEK293 Ca flux inactive | HEK293 Ca counter inactive | HEK293 Ca cntr2 inactive
COc1ccc(C(CNC(=O)C(CC(C)C)NS(=O)(=O)c2ccc(C)cc2)N2CCOCC2)cc1 (stereo not drawn)	none (no result: PHOSPHO1 inh)
CN1CCCC(OC(=O)c2cccc(Br)c2)C1 (stereo not drawn)	none
CN(C)c1ccc(NC(=S)c2ccc3ccccc3n2)cc1	none
Cc1ccsc1C(=O)OCC(=O)N1CCc2ccccc2C1	MrgX1 PAM 8.9 | MrgX1 allo conf inactive | HEK293 Ca flux inactive | HEK293 Ca counter inactive | HEK293 Ca cntr2 inactive
CN(C1CCCCC1)S(=O)(=O)c1ccc(-c2ccccn2)s1	none
O=C(CSC1=NS(=O)(=O)c2cc(Cl)ccc2N1)c1ccc(Cl)cc1	none (no result: PHOSPHO1 inh)
CCc1cccc(NC(=O)c2ccc(NS(=O)(=O)c3c(C)noc3C)cc2)c1	MrgX1 PAM 15 | MrgX1 allo conf 15% | HEK293 Ca flux inactive | HEK293 Ca counter inactive | HEK293 Ca cntr2 inactive
CN(C)C(=O)COc1ncnc2scc(-c3ccc(F)cc3)c12	MrgX1 PAM 8.2 | MrgX1 allo conf 35% | HEK293 Ca flux inactive | HEK293 Ca counter inactive | HEK293 Ca cntr2 inactive
C/C(=N\O)C(C)(C)Nc1ccccc1F	none
CCN(c1cccc2ccccc12)S(=O)(=O)c1ccc(Cl)nc1	none
CCC(C)(C)C1CCc2c(sc(NC(=O)c3ccccc3C(=O)O)c2C#N)C1 (stereo not drawn)	MrgX1 antag -6.4, MrgX1 PAM 8.4 | MrgX1 allo conf inactive | MrgX1 ant reconf inactive | HEK293 Ca flux inactive | HEK293 Ca counter inactive | HEK293 Ca cntr2 57
O=C(COc1ccccc1)N1CCN=C1SCc1ccc(F)cc1	MrgX1 PAM 8.6 | MrgX1 allo conf inactive | HEK293 Ca flux inactive | HEK293 Ca counter inactive | HEK293 Ca cntr2 inactive
Nc1nc(CCl)nc(N(c2ccccc2)c2ccccc2)n1	MrgX1 PAM 10 | MrgX1 allo conf inactive | HEK293 Ca flux inactive | HEK293 Ca counter inactive | HEK293 Ca cntr2 inactive
Cc1ccc(C2=NS(=O)(=O)N(C)C(C(=O)NCc3ccc4c(c3)OCO4)=C2)cc1	none
Nc1cc(Cl)ccc1Oc1ccccc1	MrgX1 PAM 20.4 | MrgX1 allo conf inactive | HEK293 Ca flux inactive | HEK293 Ca counter inactive | HEK293 Ca cntr2 inactive
COc1ccccc1CNC(=O)C1CCC(CNc2c(N3CCC(C)CC3)c(=O)c2=O)CC1 (stereo not drawn)	MrgX1 PAM 6.6 | MrgX1 allo conf inactive | HEK293 Ca flux inactive | HEK293 Ca counter inactive | HEK293 Ca cntr2 inactive
Cc1ccnc(NC(=O)CCC(=O)N(CC(=O)NC2CCCCC2)C2CCCC2)c1	none
CCc1ccc(C2=CSC3=NCCN23)cc1	none
COc1ccc(-c2ccccc2NC(=O)C2CCCN(Cc3ccc(C)o3)C2)cc1 (stereo not drawn)	none
Cc1cccc(CCNC(=O)C2CCN(S(=O)(=O)c3ccccc3)CC2)c1	MrgX1 PAM 11 | MrgX1 allo conf inactive | HEK293 Ca flux inactive | HEK293 Ca counter inactive | HEK293 Ca cntr2 inactive
COc1ccc(CC(=O)N2CCC(c3ccccc3)C2)cc1 (stereo not drawn)	MrgX1 PAM 8 | MrgX1 allo conf inactive | HEK293 Ca flux inactive | HEK293 Ca counter inactive | HEK293 Ca cntr2 inactive
Cc1sc(NC(=O)c2cccnc2)nc1-c1ccccc1	MrgX1 PAM 11 | MrgX1 allo conf inactive | HEK293 Ca flux inactive | HEK293 Ca counter inactive | HEK293 Ca cntr2 inactive
CCOc1ncccc1C(=O)OCC(=O)c1cc(OC)c(OC)c(OC)c1	none
O=C(CC1OC(=O)c2ccccc21)Nc1ccc(Cl)c(S(=O)(=O)N2CCCCC2)c1 (stereo not drawn)	none (no result: PHOSPHO1 inh)
